The IC50 is the concentration at which inhibition is half-maximal. A high value points to a need for much substance. As a reminder, the ED50 is the dose that gives a 50% effect, or the effect in half of the subjects. Low values mean an effect at a small dose, high ones a need for a large dose.

Data on 30 compounds can be found in ChEMBL document CHEMBL1145950, “2-arylureidobenzoic acids: selective noncompetitive antagonists for the homomeric kainate receptor subtype GluR5” (J Med Chem, 2003).

Molecules are shown by their SMILES.

Experiment [1] deals with T1, Glutamate receptor ionotropic, kainate 1 (Homo sapiens, UniProt P39086). The experiment can be described thus: In vitro inhibitory activity against human ionotropic glutamate receptor ionotropic kainate 1 (GluR-5) expressed in HEK293 cells. It counts as cell-based.
In experiment [2] the target is T1, Glutamate receptor ionotropic, kainate 1. The experiment can be described thus: Binding inhibition of compound against Ionotropic glutamate receptor ionotropic kainate 1 (GluR5) using [3H]ATPA as radioligand. Summed up: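 GluR5-expressing HEK293 cell membranes (washed in 50 mM Tris-HCl pH 7.1, prepared at 0-4 °C) incubated with 3 nM [3H]ATPA, 46-84 µg protein/assay, 60 min at 2 °C; test compounds at 3-30 µM. Nonspecific binding defined with 0.6 mM Glu; rapid filtration, liquid scintillation counting. At least three separate experiments.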

Experiment [3] deals with Mus musculus. The experiment in a line: ATPA induced rigidity in mice was determined after 30 minutes of administration. The format is functional. The gist of the method: (§1)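 Female NMRI mice, 20-25 g. Test substance given intravenously, n = 8 per dose, 5 or 30 min before ATPA (30 mg/kg i.v.; 3 mg/mL in saline, pH 7). Rigidity scored every 5 min over 30 min after ATPA, as percent of rigid mice over time.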

Experiment [4] deals with Mus musculus. The experiment can be described thus: ATPA induced rigidity in mice was determined after 5 minutes of administration. The format is functional. The gist of the method: as §1
Experiment [5] has as its target Glutamate receptor ionotropic, kainate 2 (Homo sapiens, UniProt Q13002). The experiment in a line: In vitro inhibitory activity against Ionotropic glutamate receptor ionotropic kainate 2 (GluR-6) of HEK293 cells in FLIPR assay. The format is cell-based. Summed up:
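Human GluR6 stably expressed in HEK293, plated 24 h before assay. Cells loaded with 2 µM Fluo-4-AM for 60 min at room temperature, washed into Na+-free Ringer, pH 7.4. Compound preincubated 1.5 min, then 0.2 µM domoate added (final). Inhibition of the FLIPR Ca2+ fluorescence rise (ex 488, em 510-570 nm) was measured; IC50 from ≥3 experiments.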

Experiment [6] has as its target Glutamate receptor 2 (Rattus norvegicus) (UniProt P19491). The experiment in a line: In vitro inhibitory activity against Ionotropic glutamate receptor AMPA 2 of HEK293 cells in FLIPR assay.
Experiment [7] deals with Glutamate receptor 3 (Rattus norvegicus) (UniProt P19492). The experiment in a line: In vitro inhibitory activity against Ionotropic glutamate receptor AMPA 3 of HEK293 cells in FLIPR assay.
The target in experiment [8] is Glutamate receptor 4 (Rattus norvegicus) (UniProt P19493). The experiment in a line: In vitro inhibitory activity against Ionotropic glutamate receptor AMPA 4 of HEK293 cells in FLIPR assay.
For experiment [9], the target named is Glutamate receptor 1 (Rattus norvegicus) (UniProt P19490). The experiment in a line: In vitro inhibitory activity against Ionotropic glutamate receptor AMPA 1 of HEK293 cells in FLIPR assay.
Glutamate receptor 1 (Rattus norvegicus), sequence (P19490 whole entry, looked up): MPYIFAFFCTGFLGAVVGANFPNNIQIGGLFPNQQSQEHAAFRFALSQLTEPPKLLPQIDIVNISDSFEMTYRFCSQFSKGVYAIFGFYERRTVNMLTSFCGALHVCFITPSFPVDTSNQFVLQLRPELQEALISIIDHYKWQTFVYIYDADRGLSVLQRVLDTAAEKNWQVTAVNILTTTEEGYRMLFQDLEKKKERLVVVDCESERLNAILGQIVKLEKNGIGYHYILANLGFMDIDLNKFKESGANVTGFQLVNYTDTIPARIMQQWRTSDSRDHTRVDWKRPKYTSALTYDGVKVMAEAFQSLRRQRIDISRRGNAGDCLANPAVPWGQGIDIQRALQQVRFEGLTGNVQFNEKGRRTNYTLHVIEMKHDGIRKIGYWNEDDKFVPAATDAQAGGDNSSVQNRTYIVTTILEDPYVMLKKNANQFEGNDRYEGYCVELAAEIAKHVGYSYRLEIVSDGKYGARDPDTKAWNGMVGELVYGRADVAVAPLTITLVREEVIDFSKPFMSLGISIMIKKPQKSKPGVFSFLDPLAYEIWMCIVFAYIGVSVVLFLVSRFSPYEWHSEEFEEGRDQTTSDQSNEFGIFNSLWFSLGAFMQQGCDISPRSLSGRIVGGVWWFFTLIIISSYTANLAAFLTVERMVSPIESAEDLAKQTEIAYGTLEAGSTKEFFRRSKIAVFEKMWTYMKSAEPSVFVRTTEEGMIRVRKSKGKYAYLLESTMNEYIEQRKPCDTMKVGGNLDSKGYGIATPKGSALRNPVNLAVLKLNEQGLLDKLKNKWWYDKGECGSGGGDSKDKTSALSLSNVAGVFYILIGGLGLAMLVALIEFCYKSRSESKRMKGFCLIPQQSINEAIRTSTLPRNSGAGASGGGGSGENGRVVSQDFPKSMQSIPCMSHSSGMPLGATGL

T1 sequence (P39086 whole entry): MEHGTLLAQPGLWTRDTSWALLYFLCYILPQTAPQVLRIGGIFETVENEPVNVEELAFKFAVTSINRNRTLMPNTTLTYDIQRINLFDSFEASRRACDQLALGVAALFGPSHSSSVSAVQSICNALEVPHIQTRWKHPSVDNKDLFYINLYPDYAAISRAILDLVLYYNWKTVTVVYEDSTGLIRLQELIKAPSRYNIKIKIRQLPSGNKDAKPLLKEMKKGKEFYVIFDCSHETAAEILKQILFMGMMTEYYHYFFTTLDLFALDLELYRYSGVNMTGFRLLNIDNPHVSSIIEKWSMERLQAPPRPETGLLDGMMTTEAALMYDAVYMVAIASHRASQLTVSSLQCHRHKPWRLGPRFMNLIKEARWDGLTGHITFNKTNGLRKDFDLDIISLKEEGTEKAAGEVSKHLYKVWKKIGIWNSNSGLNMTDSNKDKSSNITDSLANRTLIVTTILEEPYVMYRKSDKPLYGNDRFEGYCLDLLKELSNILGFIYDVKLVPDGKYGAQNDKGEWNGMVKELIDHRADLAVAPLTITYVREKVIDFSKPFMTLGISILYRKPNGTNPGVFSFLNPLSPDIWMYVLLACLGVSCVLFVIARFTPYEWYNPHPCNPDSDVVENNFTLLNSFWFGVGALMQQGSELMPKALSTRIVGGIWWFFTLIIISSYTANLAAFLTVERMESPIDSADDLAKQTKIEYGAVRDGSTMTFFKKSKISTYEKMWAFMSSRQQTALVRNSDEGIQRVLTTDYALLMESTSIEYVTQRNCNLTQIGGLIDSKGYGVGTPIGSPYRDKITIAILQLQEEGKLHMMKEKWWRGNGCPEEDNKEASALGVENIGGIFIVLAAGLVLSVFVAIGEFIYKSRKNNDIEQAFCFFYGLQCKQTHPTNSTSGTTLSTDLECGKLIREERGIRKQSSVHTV
Glutamate receptor 3 (Rattus norvegicus), sequence (P19492 whole entry, looked up): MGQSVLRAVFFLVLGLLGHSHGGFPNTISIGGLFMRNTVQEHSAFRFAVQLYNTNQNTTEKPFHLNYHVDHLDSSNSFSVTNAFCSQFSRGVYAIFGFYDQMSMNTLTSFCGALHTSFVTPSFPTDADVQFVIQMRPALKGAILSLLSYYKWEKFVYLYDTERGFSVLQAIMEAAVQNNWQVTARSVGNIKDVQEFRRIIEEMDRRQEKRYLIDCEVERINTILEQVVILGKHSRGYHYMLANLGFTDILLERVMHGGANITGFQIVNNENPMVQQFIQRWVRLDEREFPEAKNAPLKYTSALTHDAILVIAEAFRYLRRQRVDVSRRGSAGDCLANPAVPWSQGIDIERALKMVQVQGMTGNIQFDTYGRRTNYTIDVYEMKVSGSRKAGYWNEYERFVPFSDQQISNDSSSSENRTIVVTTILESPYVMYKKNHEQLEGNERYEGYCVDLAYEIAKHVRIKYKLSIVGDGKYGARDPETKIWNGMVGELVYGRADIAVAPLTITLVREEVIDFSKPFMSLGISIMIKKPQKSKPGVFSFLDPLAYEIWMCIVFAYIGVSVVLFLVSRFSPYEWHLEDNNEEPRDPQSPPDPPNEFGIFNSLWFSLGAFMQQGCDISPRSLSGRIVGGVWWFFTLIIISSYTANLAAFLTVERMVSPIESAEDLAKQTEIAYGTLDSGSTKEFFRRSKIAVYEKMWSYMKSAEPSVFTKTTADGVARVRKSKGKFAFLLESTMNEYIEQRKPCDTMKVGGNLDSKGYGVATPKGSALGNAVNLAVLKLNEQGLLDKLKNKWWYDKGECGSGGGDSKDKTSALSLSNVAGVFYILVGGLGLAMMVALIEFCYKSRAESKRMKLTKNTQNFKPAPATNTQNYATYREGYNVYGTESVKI
Glutamate receptor ionotropic, kainate 2, sequence (Q13002 whole entry): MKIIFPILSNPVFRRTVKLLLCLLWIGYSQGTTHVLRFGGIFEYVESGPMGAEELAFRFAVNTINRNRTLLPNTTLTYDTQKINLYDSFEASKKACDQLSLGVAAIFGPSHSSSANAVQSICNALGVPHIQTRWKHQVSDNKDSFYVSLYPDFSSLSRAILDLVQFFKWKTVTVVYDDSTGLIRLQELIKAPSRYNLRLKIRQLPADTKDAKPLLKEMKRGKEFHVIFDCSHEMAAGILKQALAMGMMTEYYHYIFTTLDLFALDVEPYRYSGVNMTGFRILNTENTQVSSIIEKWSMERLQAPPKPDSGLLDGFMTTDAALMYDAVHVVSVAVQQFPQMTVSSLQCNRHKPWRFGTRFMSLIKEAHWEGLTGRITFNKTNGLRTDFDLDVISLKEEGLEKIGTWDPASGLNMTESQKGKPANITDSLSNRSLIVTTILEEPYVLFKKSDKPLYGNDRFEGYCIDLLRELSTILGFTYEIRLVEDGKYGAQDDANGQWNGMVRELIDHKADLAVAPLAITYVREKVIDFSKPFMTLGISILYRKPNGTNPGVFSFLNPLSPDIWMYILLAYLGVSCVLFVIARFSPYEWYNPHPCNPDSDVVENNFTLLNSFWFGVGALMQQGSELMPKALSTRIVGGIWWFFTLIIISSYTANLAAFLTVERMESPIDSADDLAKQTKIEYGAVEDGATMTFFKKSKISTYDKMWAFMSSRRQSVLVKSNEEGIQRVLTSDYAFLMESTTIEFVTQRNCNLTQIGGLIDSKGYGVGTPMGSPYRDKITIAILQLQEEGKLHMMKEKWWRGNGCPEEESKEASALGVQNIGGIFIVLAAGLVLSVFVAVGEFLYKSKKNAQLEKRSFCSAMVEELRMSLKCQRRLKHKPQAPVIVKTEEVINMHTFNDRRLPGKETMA
Glutamate receptor 4 (Rattus norvegicus), sequence (P19493 whole entry, looked up): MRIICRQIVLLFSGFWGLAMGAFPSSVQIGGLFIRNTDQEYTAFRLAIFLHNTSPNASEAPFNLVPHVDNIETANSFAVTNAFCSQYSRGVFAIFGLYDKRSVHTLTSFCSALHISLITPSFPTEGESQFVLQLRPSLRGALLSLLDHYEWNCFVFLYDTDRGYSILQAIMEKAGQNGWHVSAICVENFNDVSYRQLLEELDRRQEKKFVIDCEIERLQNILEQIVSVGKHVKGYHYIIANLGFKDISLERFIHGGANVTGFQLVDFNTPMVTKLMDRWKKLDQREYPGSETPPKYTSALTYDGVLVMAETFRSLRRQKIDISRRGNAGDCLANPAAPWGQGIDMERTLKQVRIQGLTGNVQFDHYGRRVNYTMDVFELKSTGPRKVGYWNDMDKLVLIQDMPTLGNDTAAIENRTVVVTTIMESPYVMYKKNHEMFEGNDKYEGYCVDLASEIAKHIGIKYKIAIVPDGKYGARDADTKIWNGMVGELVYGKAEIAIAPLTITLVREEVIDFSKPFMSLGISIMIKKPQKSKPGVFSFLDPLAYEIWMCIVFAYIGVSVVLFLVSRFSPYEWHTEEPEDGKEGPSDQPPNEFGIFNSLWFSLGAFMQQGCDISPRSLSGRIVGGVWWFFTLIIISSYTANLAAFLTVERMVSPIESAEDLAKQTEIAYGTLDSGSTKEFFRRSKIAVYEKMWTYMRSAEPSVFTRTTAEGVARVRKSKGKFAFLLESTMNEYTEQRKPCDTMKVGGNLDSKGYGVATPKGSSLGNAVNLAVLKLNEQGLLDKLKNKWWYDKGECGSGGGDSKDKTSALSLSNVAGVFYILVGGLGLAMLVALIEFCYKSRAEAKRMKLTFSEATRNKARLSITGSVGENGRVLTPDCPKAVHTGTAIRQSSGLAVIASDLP

In the case of `COc1cccc(NC(=O)Nc2cc(Cl)ccc2C(=O)O)c1`, the 50% inhibitory concentration (IC50) in [1] is 3.7 µM.

Consider `COc1ccc(NC(=O)Nc2cc(Cl)ccc2C(=O)O)cc1`, for which the IC50 in experiment [1] stood at 10 µM. As to `O=C(Nc1cc(Cl)ccc1C(=O)O)NC1CCCCC1`, the IC50 in experiment [1] is over 100 µM. Same read-out and setting: next, `Cc1cccc(NC(=O)Nc2cccc(C(F)(F)F)c2)c1C(=O)O`: over 100 µM. On to `O=C(Nc1ccc(Cl)cc1)Nc1cc(Cl)ccc1C(=O)O`, for which, in [1], the 50% inhibitory concentration (IC50) amounted to 3.1 µM.

`O=C(Nc1ccccc1Cl)Nc1cc(Cl)ccc1C(=O)O` came in with a 50% inhibitory concentration (IC50) in experiment [1] of 4.7 µM. `O=C(Nc1ccncc1)Nc1cc(Cl)ccc1C(=O)O` yielded a half-inhibitory concentration (IC50) in experiment [1] of 88 µM.

Take `O=C(Nc1cccc(I)c1)Nc1cc(Cl)ccc1C(=O)O`: it took 2.2 µM to reach half-maximal inhibition in experiment [1] (IC50). Regarding `O=C(Nc1cccc(C(F)(F)F)c1)Nc1cc(Cl)ccc1C(=O)O`, the IC50 in experiment [1] is 5 µM. As to `O=C(Nc1cccc(Br)c1)Nc1cc(Cl)ccc1C(=O)O`, the concentration for half-maximal inhibition (IC50) was over 30 µM in experiment [2]; 4.8 µM in experiment [1]; 28 µM in experiment [5]; over 100 µM in experiment [6]; over 100 µM in experiment [7]; over 100 µM in experiment [8]. Besides, the concentration for half-maximal inhibition (IC50) in [9] is over 100 µM. Also, the ED50 in the experiment with Mus musculus [3] (Mus musculus, 0.5 h) was determined as 24 mg/kg; with Mus musculus [4] (Mus musculus, 5 min), 4 mg/kg. Turning to `O=C(Nc1cc(Cl)ccc1C(=O)O)Nc1ccccc1-c1ccccc1`, the concentration for half-maximal inhibition (IC50) in experiment [1] was over 10 µM.

In turn, `Cc1ccc(NC(=O)Nc2cccc(C(F)(F)F)c2)c(C(=O)O)c1` had a concentration for half-maximal inhibition (IC50) in experiment [1] of over 100 µM. Same read-out and setting: in the case of `O=C(Nc1ccc(Br)cc1)Nc1cc(Cl)ccc1C(=O)O` it was 2.2 µM; in that of `O=C(Nc1ccc2cc3ccccc3cc2c1)Nc1cc(Cl)ccc1C(=O)O`, over 30 µM; in that of `O=C(Nc1ccccc1I)Nc1cc(Cl)ccc1C(=O)O`, 5 µM. The same measure, in the same setting: in the case of `O=C(Nc1ccc(I)cc1)Nc1cc(Cl)ccc1C(=O)O` it was 4.7 µM.

In the case of `O=C(Nc1ccccc1Br)Nc1cc(Cl)ccc1C(=O)O`, the IC50 in experiment [1] stood at 4.5 µM. On the same count and under the same terms, in the case of `O=C(Nc1ccccc1)Nc1cc(Cl)ccc1C(=O)O` it was 10 µM; in that of `O=C(Nc1cc(Cl)ccc1C(=O)O)Nc1ccccc1C(F)(F)F`, 4.5 µM; in that of `O=C(Nc1cc(Cl)ccc1C(=O)O)Nc1cccc2ccccc12`, 9.4 µM. The same measure, in the same setting: next, `Cc1cccc(C(=O)O)c1NC(=O)Nc1cccc(C(F)(F)F)c1`: over 100 µM. Compound `O=C(Nc1cc(NC(=O)c2ccccc2)c(C(=O)O)cc1C(=O)O)c1ccccc1` returned a 50% inhibitory concentration (IC50) in experiment [1] of 1.6 µM.

`O=C(Nc1cccc(F)c1)Nc1cc(Cl)ccc1C(=O)O`: the concentration for half-maximal inhibition (IC50) in experiment [1] worked out at 7.6 µM.

`O=C(Nc1ccccc1)Nc1ccccc1C(=O)O` showed an IC50 in [1] of over 100 µM. On the same count and under the same terms, in the case of `O=C(Nc1cccc(C(F)(F)F)c1)Nc1cc(F)ccc1C(=O)O` it was 10 µM. In the case of `O=C(Nc1ccc2ccccc2c1)Nc1cc(Cl)ccc1C(=O)O`, the IC50 in experiment [2] is over 30 µM; in experiment [1], 1.2 µM; in [5], 62 µM; in experiment [7], over 100 µM; in experiment [8] it was over 100 µM; in [9], over 100 µM. Also, the ED50 in the experiment with Mus musculus [3] and in the experiment with Mus musculus [4] was over 30 mg/kg throughout. The compound `O=C(Nc1cccc(C(F)(F)F)c1)Nc1cc(Br)ccc1C(=O)O` registered an IC50 in experiment [1] of 6.1 µM. The same measure, in the same setting: next, `O=C(Nc1cc2ccccc2[nH]1)Nc1cc(Cl)ccc1C(=O)O`: 1.2 µM. Same read-out and setting: in the case of `O=C(Nc1ccc2c(c1)OCO2)Nc1cc(Cl)ccc1C(=O)O` it was 3.6 µM; in that of `O=C(Nc1ccc(C(F)(F)F)cc1)Nc1cc(Cl)ccc1C(=O)O`, 4.8 µM.
